Measurements collected from several papers.
Lines come from different studies, so protocols differ.
CA1: Carbonic anhydrase 1 (CA1, Homo sapiens, UniProt P00915)
SLC22A11: Solute carrier family 22 member 11 (SLC22A11, Homo sapiens, UniProt Q9NSA0)
Protein phosphatase methylesterase 1: Protein phosphatase methylesterase 1 (Homo sapiens, UniProt Q9Y570)
ADRA2A: Alpha-2A adrenergic receptor (ADRA2A, Homo sapiens, UniProt P08913)

SMILES | target | assay | test system | conditions | endpoint | result
CC[C@H](C)[C@H](NC(=O)[C@H](CCCCNC(=O)CN(CCNC(=O)CN(CCNC(=O)CN(CCNC(=O)CN(CCNC(=O)[C@H](CCCNC(=N)N)NC(C)=O)C(=O)Cn1ccc(N)nc1=O)C(=O)Cn1cnc2c(=O)[nH]c(N)nc21)C(=O)Cn1cnc2c(=O)[nH]c(N)nc21)C(=O)Cn1ccc(N)nc1=O)NC(=O)[C@H](C)NC(=O)[C@H](CCCNC(=N)N)NC(=O)[C@H](CCCCN)NC(=O)[C@H](CCC(N)=O)NC(=O)[C@H](CCC(N)=O)NC(=O)[C@H](CC(N)=O)NC(=O)[C@@H](NC(=O)[C@H](CC(C)C)NC(=O)[C@H](CC(N)=O)NC(=O)[C@@H]1CCCN1C(=O)[C@H](CC(=O)O)NC(=O)[C@H](CC(C)C)NC(=O)[C@H](C)NC(=O)[C@H](CS)NC(=O)[C@H](CCCC(=O)NCCN(CC(=O)NCCN(CC(=O)NCCN(CC(=O)NCCN(CC(N)=O)C(=O)Cn1cnc2c(=O)[nH]c(N)nc21)C(=O)Cn1ccc(N)nc1=O)C(=O)Cn1ccc(N)nc1=O)C(=O)Cn1cnc2c(=O)[nH]c(N)nc21)NC(=O)[C@H](Cc1c[nH]c2ccccc12)NC(=O)[C@H](Cc1ccc(O)cc1)NC(=O)[C@H](CCCNC(=N)N)NC(=O)[C@H](CC(N)=O)NC(=O)[C@H](CCCNC(=N)N)NC(=O)[C@H](CC1CCCCC1)NC(=O)[C@H](CCC(=O)O)NC(=O)[C@H](CCCCN)NC(=O)[C@H](CO)NC(=O)[C@H](Cc1ccccc1)NC(C)=O)[C@@H](C)O)C(=O)N[C@@H](CCCNC(=N)N)C(=O)N[C@@H](CO)C(=O)N[C@H](C(=O)N[C@@H](Cc1ccc(O)cc1)C(=O)N[C@@H](CCC(=O)O)C(=O)N[C@@H](CCC(=O)O)C(N)=O)[C@@H](C)CC | Receptor tyrosine-protein kinase erbB-2 (ERBB2, Homo sapiens, UniProt P04626) | binding, SPR |  |  | Kd | 0.00058 µM
O=C(Nc1ccc(C(F)(F)F)cc1)Nc1ccc2c(c1)C=CCP(=O)(O)O2 | CA1 | enzyme activity, inhibitor, stopped-flow |  |  | Ki | > 10 µM
CC(=O)c1c(C)c2cnc(Nc3ccc(C4CCN(CCS(C)(=O)=O)CC4)cn3)nc2n(C2CCCC2)c1=O | Cytochrome P450 2C19 (CYP2C19, Homo sapiens, UniProt P33261) | enzyme activity, inhibitor | human, liver microsomes |  | IC50 | > 10 µM
CC(C)C[C@H]1C(=O)N2CCC[C@H]2[C@]2(O)O[C@](NC(=O)[C@@H]3C=C4c5cccc6[nH]c(Br)c(c56)C[C@H]4N(C)C3)(C(C)C)C(=O)N12 | Synaptic vesicular amine transporter (SLC18A2, Homo sapiens, UniProt Q05940) | transporter uptake, inhibitor |  |  | IC50 | 4.85 µM
O=C(Nc1ccc2c(c1)C=CCP(=O)(O)O2)c1ccc2ccccc2c1 | CA1 | enzyme activity, inhibitor, stopped-flow |  |  | Ki | > 10 µM
N#Cc1c(Cl)c(Cl)c(Cl)c(C#N)c1Cl | SLC22A11 | transporter uptake, inhibitor |  |  | IC50 | 7.3 µM
CCOC(=O)c1ccc(OC(=O)CCCCCN=C(N)N)cc1 | Tryptase gamma (Homo sapiens, UniProt Q9NRR2) | enzyme activity, inhibitor |  |  | IC50 | 1.99 µM
O=P(Oc1ccccc1)(Oc1ccccc1)C(NCc1cncc2ccccc12)c1ccc(O)cc1 (stereo not drawn) | Protein phosphatase methylesterase 1 | enzyme activity, inhibitor |  | lysate | IC50 | 15.5 µM
C[CH2][Hg][S]c1ccccc1C(=O)[O-].[Na+] | SLC22A11 | transporter uptake, inhibitor |  |  | IC50 | 5 µM
O=C(Nc1cccc(F)c1)Nc1ccc2c(c1)C=CCP(=O)(O)O2 | CA1 | enzyme activity, inhibitor, stopped-flow |  |  | Ki | > 10 µM
O=C(CP(=O)(Oc1ccccc1)Oc1ccccc1)N/N=C/c1ccncc1Br | Protein phosphatase methylesterase 1 | enzyme activity, inhibitor |  | lysate | IC50 | 7 µM
NC(=S)N/N=C1/c2ccccc2[C@@H]2[C@H]1[C@@H](c1ccoc1)[C@H](C(=O)c1ccco1)[C@H]2c1ccoc1 | Carbonic anhydrase 2 (CA2, Homo sapiens, UniProt P00918) | enzyme activity, inhibitor, absorbance |  |  | IC50 | 0.748 µM
O=C(Nc1ccc2c(c1)C=CCP(=O)(O)O2)Nc1ccccc1Br | CA1 | enzyme activity, inhibitor, stopped-flow |  |  | Ki | > 10 µM
CCCCC1CNC2CCc3ccc(OC)cc3C12 (racemic) | ADRA2A | ligand displacement, radioligand |  |  | Ki | 0.26 µM
COc1cc2c(cc1OC)CN(CCc1ccc(NC(=O)c3cccc4c(=O)c5cccc(OC)c5[nH]c34)cc1)CC2 | ADRA2A | cell-free assay |  |  | Ki | 1.37 µM
